# Measurements from ChEMBL document CHEMBL4118104, “Design, Synthesis, and Evaluation of Orally Bioavailable Quinoline-Indole Derivatives as Innovative Multitarget-Directed Ligands: Promotion of Cell Proliferation in the Adult Murine Hippocampus for the Treatment of Alzheimer's Disease” (J Med Chem, 2018).
# The source made the active and inactive calls. The calls are words filed in the database; no cut-off is given here.
# How the values were obtained:
# PC-12 [1] = assay: Induction of rat PC12 cell proliferation at 0.5 to 50 uM after 72 hrs by microscopic analysis; format: functional, cell-based
# How it was run: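 Undifferentiated PC12 cells cultured 72 h with compound at 0.5–50 µM (images at 10 µM) or with NGF 50 ng/ml, then examined under a digital microscope.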
# [2] = Permeability of compound at 100 ug/ml after 10 hrs by PAMPA assay; format: ADME; conditions: read-out: permeability
# SH-SY5Y = assay: Neuroprotective activity against t-BuOOH-induced oxidative stress in human SH-SY5Y cells assessed as inhibition ROS accumulation pre-incubated for 24 hrs before t-BuOOH challnge for 30 mins by DCFH-DA probe based fluorescence assay; format: functional, cell-based
# How it was run: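 SH-SY5Y cells; test agents at 1–0.01 µM, oxidative stress induced by tert-butyl hydroperoxide; intracellular ROS read by DCFH-DA fluorescence; at least three independent experiments in sextuplicate; EC50 derived.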
# PC-12 [3] = assay: Cytotoxicity against rat undifferentiated PC12 cells at 0.5 to 50 uM after 72 hrs by MTT assay; format: cell-based; conditions: pc-12, 72 h
# Mus musculus [4] = assay: Induction of cell proliferation in C57BL/6 mouse hippocampal neurons in DG region assessed as BrdU-incorporation at 30 mg/kg, po administered via gavage for 7 days by immunohistochemical analysis (reference value: 2.2%); format: functional
# How it was run: (§1)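 C57BL/6 mice, 12 weeks old, n = 6, individually housed beforehand without wheels. Compound gavaged 30 mg/kg/day for 7 days with daily IP BrdU 50 mg/kg; BrdU+ cells counted by immunohistochemistry per hippocampal volume; two-way ANOVA.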
# Mus musculus [5] = assay: Toxicity in C57BL/6 mouse assessed as effect on body weight at 677 to 2000 mg/kg, ig measured continuously during first 4 hrs, intermittently for following 24 hrs and occasionally thereafter for 14 consecutive days; format: organism-based; conditions: in vivo, po
# Mus musculus [6] = assay: Induction of cell proliferation in C57BL/6 mouse hippocampal neurons in CA2 region assessed as BrdU-incorporation at 30 mg/kg, po administered via gavage for 7 days by immunohistochemical analysis (reference value: 2.4%); format: functional; how it was run: as §1
# Mus musculus [7] = assay: Induction of cell proliferation in C57BL/6 mouse hippocampal neurons in CA1 region assessed as BrdU-incorporation at 0.5 uL/hr, icv for 7 days by immunohistochemical analysis (reference value: 3.2%); format: functional
# Mus musculus [8] = assay: Toxicity in C57BL/6 mouse assessed as macroscopic abnormalities of intestine at 677 to 2000 mg/kg, ig after 14 consecutive days; format: organism-based; conditions: in vivo, po
# Mus musculus [9] = assay: Toxicity in C57BL/6 mouse assessed as mortality at 677 to 2000 mg/kg, ig measured continuously during first 4 hrs, intermittently for following 24 hrs and occasionally thereafter for 14 consecutive days; format: organism-based; conditions: in vivo, po
# How it was run: (§2)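 Adult C57BL/6 mice, 12 weeks old, given single intragastric doses of 0, 677, 1333 or 2000 mg/kg (n = 6 per dose, 3 male and 3 female). Abnormal behaviour and deaths observed continuously for the first 4 h, intermittently over the next 24 h, then occasionally for 14 days to catch delayed effects.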
# Mus musculus [10] = assay: Toxicity in C57BL/6 mouse assessed as histological abnormalities of liver at 2000 mg/kg, ig after 14 consecutive days by hematoxylin/eosin dye-based microscopic analysis; format: organism-based; conditions: in vivo, po, 336 h
# How it was run: (§3)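 Adult C57BL/6 mice, 12 weeks old, single intragastric doses of 0, 677, 1333 or 2000 mg/kg (n = 6 per dose, 3 male/3 female); behaviour and mortality observed over 14 days; liver, heart, lung and brain examined by HE staining at 2000 mg/kg.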
# Mus musculus [11] = assay: Induction of cell proliferation in C57BL/6 mouse hippocampal neurons in CA1 region assessed as BrdU-incorporation at 30 mg/kg, po administered via gavage for 7 days by immunohistochemical analysis (reference value: 2.3%); format: functional; how it was run: as §1
# Mus musculus [12] = assay: Induction of cell proliferation in C57BL/6 mouse hippocampal neurons in CA3 region assessed as BrdU-incorporation at 0.5 uL/hr, icv for 7 days by immunohistochemical analysis (reference value: 1.4%); format: functional
# Mus musculus [13] = assay: Toxicity in C57BL/6 mouse assessed as macroscopic abnormalities of heart at 677 to 2000 mg/kg, ig after 14 consecutive days; format: organism-based; conditions: in vivo, po
# Mus musculus [14] = assay: Toxicity in C57BL/6 mouse assessed as histological abnormalities of heart at 2000 mg/kg, ig after 14 consecutive days by hematoxylin/eosin dye-based microscopic analysis; format: organism-based; conditions: in vivo, po; how it was run: as §3
# Mus musculus [15] = assay: Toxicity in C57BL/6 mouse assessed as macroscopic abnormalities of spleen at 677 to 2000 mg/kg, ig after 14 consecutive days; format: organism-based; conditions: in vivo, po
# Mus musculus [16] = assay: Induction of cell proliferation in C57BL/6 mouse hippocampal neurons in DG region assessed as BrdU-incorporation at 0.5 uL/hr, icv for 7 days by immunohistochemical analysis (reference value: 7.8%); format: functional
# Mus musculus [17] = assay: Toxicity in C57BL/6 mouse assessed as macroscopic abnormalities of liver at 677 to 2000 mg/kg, ig after 14 consecutive days; format: organism-based; conditions: in vivo, po
# Mus musculus [18] = assay: Toxicity in C57BL/6 mouse assessed as macroscopic abnormalities of stomach at 677 to 2000 mg/kg, ig after 14 consecutive days; format: organism-based; conditions: in vivo, po
# Mus musculus [19] = assay: Toxicity in C57BL/6 mouse assessed as histological abnormalities of brain at 2000 mg/kg, ig after 14 consecutive days by hematoxylin/eosin dye-based microscopic analysis; format: organism-based; conditions: in vivo, po, 336 h; how it was run: as §3
# Mus musculus [20] = assay: Toxicity in C57BL/6 mouse assessed as macroscopic abnormalities of kidney at 677 to 2000 mg/kg, ig after 14 consecutive days; format: organism-based; conditions: in vivo, po
# [21] = Half life in Sprague-Dawley rat liver microsomes at 100 uM up to 180 mins by HPLC-UV analysis; conditions: liver microsomes
# [22] = Metabolic stability in Sprague-Dawley rat liver microsomes assessed as metabolic rate constant at 100 uM up to 180 mins by HPLC-UV analysis; conditions: 3 h
# Mus musculus [23] = assay: Toxicity in C57BL/6 mouse assessed as effect on food intake at 677 to 2000 mg/kg, ig measured continuously during first 4 hrs, intermittently for following 24 hrs and occasionally thereafter for 14 consecutive days; format: organism-based; conditions: in vivo, po
# Mus musculus [24] = assay: Toxicity in C57BL/6 mouse assessed as macroscopic abnormalities of lung at 677 to 2000 mg/kg, ig after 14 consecutive days; format: organism-based; conditions: in vivo, po, 336 h
# Mus musculus [25] = assay: Toxicity in C57BL/6 mouse assessed as abnormal behavior at 677 to 2000 mg/kg, ig measured continuously during first 4 hrs, intermittently for following 24 hrs and occasionally thereafter for 14 consecutive days; format: organism-based; conditions: in vivo, po; how it was run: as §2
# Mus musculus [26] = assay: Toxicity in C57BL/6 mouse assessed as effect on water intake at 677 to 2000 mg/kg, ig measured continuously during first 4 hrs, intermittently for following 24 hrs and occasionally thereafter for 14 consecutive days; format: organism-based; conditions: in vivo, po
# Mus musculus [27] = assay: Induction of cell proliferation in C57BL/6 mouse hippocampal neurons in CA3 region assessed as BrdU-incorporation at 30 mg/kg, po administered via gavage for 7 days by immunohistochemical analysis (reference value: 1.5%); format: functional; how it was run: as §1
# Mus musculus [28] = assay: Toxicity in C57BL/6 mouse assessed as histological abnormalities of lung at 2000 mg/kg, ig after 14 consecutive days by hematoxylin/eosin dye-based microscopic analysis; format: organism-based; conditions: in vivo, po, 336 h; how it was run: as §3
# Mus musculus [29] = assay: Induction of cell proliferation in C57BL/6 mouse hippocampal neurons in CA2 region assessed as BrdU-incorporation at 0.5 uL/hr, icv for 7 days by immunohistochemical analysis (reference value: 2.4%); format: functional
smiles,measurement,setting,value
COc1cc2[nH]c(-c3ccc4c(Cl)cc(Cl)c(O)c4n3)cc2cc1O,Activity,PC-12 [1],inactive
same,"Papp at 10 h, 100 ug/ml",[2],8.4 ×10⁻⁶ cm/s
COc1cc2[nH]c(-c3ccc4cccc(O)c4n3)cc2cc1O,"Papp at 10 h, 100 ug/ml",[2],12.1 ×10⁻⁶ cm/s
Oc1c(Cl)cc(Cl)c2ccc(-c3cc4cc(F)ccc4[nH]3)nc12,Activity,PC-12 [1],inactive
same,"Papp at 10 h, 100 ug/ml",[2],5.3 ×10⁻⁶ cm/s
Oc1ccc2[nH]c(-c3ccc4c(Cl)cc(Cl)c(O)c4n3)cc2c1,EC50,SH-SY5Y,100 nM
same,Activity,PC-12 [3],Non-Toxic
same,"Papp at 10 h, 100 ug/ml",[2],10.2 ×10⁻⁶ cm/s
Oc1c(Cl)cc(Cl)c2ccc(-c3cc4ccccc4[nH]3)nc12,Activity,PC-12 [1],inactive
same,"Papp at 10 h, 100 ug/ml",[2],6.6 ×10⁻⁶ cm/s
Cl.Oc1c(Cl)cc(Cl)c2ccc(-c3cc4cc(Cl)ccc4[nH]3)nc12,Activity,Mus musculus [4],4.4%
same,Activity,Mus musculus [5],Non-Toxic
same,Activity,Mus musculus [6],5.1%
same,Activity,Mus musculus [7],15.3%
same,Activity,Mus musculus [8],Non-Toxic
same,Activity,Mus musculus [9],Non-Toxic
same,Activity,Mus musculus [10],Non-Toxic
same,Activity,Mus musculus [11],4.8%
same,Activity,Mus musculus [12],20.3%
same,Activity,Mus musculus [13],Non-Toxic
same,Activity,Mus musculus [14],Non-Toxic
same,Activity,Mus musculus [15],Non-Toxic
same,Activity,Mus musculus [16],28.5%
same,Activity,Mus musculus [17],Non-Toxic
same,Activity,Mus musculus [18],Non-Toxic
same,Activity,Mus musculus [19],Non-Toxic
same,Activity,Mus musculus [20],Non-Toxic
same,"half-life at 3 h, 100 µM",[21],196 min
same,K,[22],0.00354 min⁻¹
same,Activity,Mus musculus [23],Non-Toxic
same,Activity,Mus musculus [24],Non-Toxic
same,Activity,Mus musculus [25],Non-Toxic
same,Activity,Mus musculus [26],Non-Toxic
same,Activity,Mus musculus [27],4.7%
same,Activity,Mus musculus [28],Non-Toxic
same,Activity,Mus musculus [29],18.1%
Oc1c(Cl)cc(Cl)c2ccc(-c3cc4cc(Cl)ccc4[nH]3)nc12,EC50,SH-SY5Y,820 nM
same,Activity,PC-12 [3],Non-Toxic
same,"Papp at 10 h, 100 ug/ml",[2],5.6 ×10⁻⁶ cm/s
C[C@]12CC[C@H]3[C@@H](CCC4=CC(=O)CC[C@@]43C)[C@@H]1CC[C@@H]2O [TESTOSTERONE],K,[22],0.3132 min⁻¹
Oc1cccc2ccc(-c3cc4cc(Cl)ccc4[nH]3)nc12,Activity,PC-12 [3],Toxic
same,"Papp at 10 h, 100 ug/ml",[2],9.8 ×10⁻⁶ cm/s
Oc1ccc2[nH]c(-c3ccc4cccc(O)c4n3)cc2c1,Activity,PC-12 [3],Toxic
same,"Papp at 10 h, 100 ug/ml",[2],14.8 ×10⁻⁶ cm/s
COc1cc2cc(-c3ccc4cccc(O)c4n3)[nH]c2cc1OC,"Papp at 10 h, 100 ug/ml",[2],5.2 ×10⁻⁶ cm/s
Oc1cccc2ccc(-c3cc4cc(F)ccc4[nH]3)nc12,"Papp at 10 h, 100 ug/ml",[2],10.6 ×10⁻⁶ cm/s
